ChEMBL document CHEMBL4715858, “10-N-heterocylic aryl-isoxazole-amides (AIMs) have robust anti-tumor activity against breast and brain cancer cell lines and useful fluorescence properties” (Bioorg Med Chem, 2020)
The source made the active and inactive calls. The calls are words filed in the database; no cut-off is given here.

Key:
SNB-19 [1] = assay: Anticancer activity against human SNB-19 cells assessed as cell growth inhibition measured after 3 to 5 days by MTT assay; assay type: functional, cell-based
Summary of the method: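 MTT colorimetric growth-inhibition assay in SNB-19 glioblastoma cells. IC50 obtained by fitting a logistic model to the dose-response data, as the concentration giving 50% growth inhibition relative to the DMSO control.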

MDA-MB-468 = assay: Anticancer activity against human MDA-MB-468 cells assessed as cell growth inhibition measured after 3 to 5 days by MTT assay; assay type: functional, cell-based
C6 = assay: Anticancer activity against rat C6 cells assessed as cell growth inhibition measured after 3 to 5 days by MTT assay; assay type: functional, cell-based
Quadruplex DNA [2] = assay: Stabilization of c-myc Pu22 G4 quadruplex oligonucleotide (unknown origin) assessed as anisotropic shift at 2 equivalents of compound by NMR spectroscopy; assay type: nucleic-acid assay
Summary of the method: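 1H NMR titration of the c-myc Pu22 oligomer, following the G-tetrad imino hydrogen-bonding region (10.95–11.6 ppm) for anisotropic shifts.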

[3] = Drug uptake in human SNB-19 cells assessed as punctate localization at 500 nM incubated for 10 mins followed by compound washout twice by HCS NuclearMask staining based confocal laser scanning microscopy; assay type: ADME, cell-based; settings: snb-19, 10 min, 0.5 µM
Summary of the method: (§1)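 Cells plated at 20,000 cells/well and left to adhere overnight. Treatment medium was made from 5 mM DMSO stocks diluted in growth medium and applied for 10 min at growth conditions. Cells were then washed twice with PBS and fixed in 4% PFA for 10 min on ice. Imaged immediately by confocal microscopy, 60x oil objective, excitation 405 nm, emission 422 nm, with HCS NuclearMask counterstain.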

SNB-19 [4] = assay: Induction of apoptosis in human SNB-19 cells assessed as membrane blebbing at 500 nM incubated for 10 mins followed by compound washout twice by HCS NuclearMask staining based confocal laser scanning microscopy; assay type: functional, cell-based; summary of the method: as §1
SNB-19 [5] = assay: Induction of apoptosis in human SNB-19 cells assessed as organized cell death at 500 nM incubated for 10 mins followed by compound washout twice by HCS NuclearMask staining based confocal laser scanning microscopy; assay type: functional; summary of the method: as §1
[6] = Drug uptake in cytoplasm of human SNB-19 cells at 500 nM incubated for 10 mins followed by compound washout twice by HCS NuclearMask staining based confocal laser scanning microscopy; assay type: ADME, subcellular; settings: snb-19, 10 min, 0.5 µM; summary of the method: as §1
[7] = Drug uptake in nucleus of human SNB-19 cells at 500 nM incubated for 10 mins followed by compound washout twice by HCS NuclearMask staining based confocal laser scanning microscopy; assay type: ADME, subcellular; settings: snb-19, 10 min, 0.5 µM; summary of the method: as §1
Quadruplex DNA [8] = assay: Stabilization of c-myc Pu22 G4 quadruplex oligonucleotide (unknown origin) at 2 equivalents of compound by circular dichroism spectral analysis; assay type: nucleic-acid assay
Summary of the method: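 Pu22 at 5 µM strand in 1 mM potassium phosphate pH 6, alone or with 2 equivalents compound, annealed at 90 °C for 10 min and then cooled to 4 °C overnight. CD spectra recorded 200–400 nm at 5 °C, 1 nm bandwidth, 0.2 nm step, 0.5 s per point.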

Quadruplex DNA [9] = assay: Stabilization of c-myc Pu22 G4 quadruplex oligonucleotide (unknown origin) assessed as melting temperature at 2 equivalents of compound by thermal melting curve based analysis (reference value: 58.4 degC); assay type: nucleic-acid assay
Summary of the method: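 Annealed at 90 °C for 10 min, then cooled gradually to 4 °C overnight. CD melting monitored at 265 nm from 20–90 °C at 1 °C/min in 0.5 °C steps. Tm from a six-parameter logistic fit.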

| SMILES | IC50 (SNB-19 [1]) | IC50 (MDA-MB-468) | IC50 (C6) | Activity (Quadruplex DNA [2]) | other results |
| --- | --- | --- | --- | --- | --- |
| Cc1onc(-c2c3ccccc3c(-c3cccnc3)c3ccccc23)c1C(=O)Nc1cc(C(=O)N(CCCN(C)C)CCCN(C)C)n(C)c1 | 7.76 µM | 1.29 µM | > 25 µM |  |  |
| Cc1onc(-c2c3ccccc3c(-c3ccncc3)c3ccccc23)c1C(=O)Nc1cc(C(=O)N(CCCN(C)C)CCCN(C)C)n(C)c1 | 7.08 µM | 3.1 µM | 16.9 µM |  |  |
| CCOC(=O)c1c(-c2c3ccccc3c(-c3ccccc3)c3ccccc23)noc1C |  |  |  | Active |  |
| Cc1onc(-c2c3ccccc3c(-c3ccccn3)c3ccccc23)c1C(=O)Nc1cc(C(=O)N(CCCN(C)C)CCCN(C)C)n(C)c1 | > 25 µM | 6.34 µM | > 25 µM |  |  |
| Cc1onc(-c2c3ccccc3c(-c3ccccc3)c3ccccc23)c1C(=O)Nc1cc(C(=O)N(CCCN(C)C)CCCN(C)C)n(C)c1 |  |  |  | Active |  |
| Cc1onc(-c2c3ccccc3c(-c3cccc4cccnc34)c3ccccc23)c1C(=O)Nc1cc(C(=O)N(CCCN(C)C)CCCN(C)C)n(C)c1 | 2.03 µM | 1.17 µM | 6.71 µM | Active | Drug uptake [3]: Active; Activity (SNB-19 [4]): Active; Activity (SNB-19 [5]): Active; Drug uptake [6]: Active; Drug uptake [7]: Not Active; Activity (Quadruplex DNA [8]): Active; Tm (Quadruplex DNA [9]): 61.7 °C |
